According to ChEMBL document CHEMBL1130878 (Bioorg Med Chem Lett, 1998):
Each block holds one compound with its values, some of them ahead of it.

Experiments:
[1] = biological target: T1, Endothelin receptor type B (Sus scrofa, UniProt P35463); test: In vitro ability to inhibit specific [125I]ET1 binding to porcine kidney (inner medulla) membranes Endothelin B receptor
T1 sequence (P35463 whole entry): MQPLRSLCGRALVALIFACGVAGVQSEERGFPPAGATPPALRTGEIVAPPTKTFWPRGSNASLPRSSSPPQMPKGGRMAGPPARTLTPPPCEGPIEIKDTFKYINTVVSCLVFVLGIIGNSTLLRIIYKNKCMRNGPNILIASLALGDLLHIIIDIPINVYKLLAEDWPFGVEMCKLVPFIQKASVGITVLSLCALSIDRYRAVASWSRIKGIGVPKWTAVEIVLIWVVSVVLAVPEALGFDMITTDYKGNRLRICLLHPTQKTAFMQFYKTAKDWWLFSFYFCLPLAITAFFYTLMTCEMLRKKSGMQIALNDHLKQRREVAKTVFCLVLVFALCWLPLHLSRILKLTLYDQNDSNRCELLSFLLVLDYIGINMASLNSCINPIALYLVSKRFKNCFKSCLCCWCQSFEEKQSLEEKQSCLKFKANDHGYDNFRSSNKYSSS

[2] = biological target: T2, Endothelin-1 receptor (Rattus norvegicus, UniProt P26684); test: In vitro ability to inhibit specific [125I]ET1 binding to rat aorta membranes Endothelin A receptor; assay type: tissue-based
T2 sequence (P26684 whole entry): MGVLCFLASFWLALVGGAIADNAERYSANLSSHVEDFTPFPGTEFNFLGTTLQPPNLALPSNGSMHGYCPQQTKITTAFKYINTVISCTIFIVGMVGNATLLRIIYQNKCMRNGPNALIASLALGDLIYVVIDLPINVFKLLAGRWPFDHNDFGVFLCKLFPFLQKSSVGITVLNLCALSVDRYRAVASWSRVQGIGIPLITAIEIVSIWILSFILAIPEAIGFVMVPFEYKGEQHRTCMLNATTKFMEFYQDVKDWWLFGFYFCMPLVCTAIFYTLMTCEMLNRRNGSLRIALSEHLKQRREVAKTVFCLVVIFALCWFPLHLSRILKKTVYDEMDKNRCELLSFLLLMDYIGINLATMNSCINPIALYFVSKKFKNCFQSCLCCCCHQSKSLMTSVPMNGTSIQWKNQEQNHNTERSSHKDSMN

[3] = tested on: Rattus norvegicus; test: Effect of compound on motor activity of spontaneously hypertensive rats after single oral administration of 3 mg/Kg dose; assay type: functional
Summary of the method: (§1)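 Conscious spontaneously hypertensive rats were given a single oral dose at 12:00, with 5% arabic gum as the control vehicle. Heart rate and motor activity were monitored by telemetry. Change from a 3 h predrug period (9:00-12:00) was expressed as AUC0-12h (12:00-24:00). n = 6-13 per group, mean ± SEM, ANOVA with Dunnett's test vs control.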

[4] = Compound was evaluated for AUC after treatment with iv dose of 1 mgkg to female cynomolgus monkey; assay type: ADME, organism-based; parameters: dose 1 mgkg, route intravenous; details: cercopithecidae, in vivo, 1 mg/kg
Summary of the method: (§2)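 A female cynomolgus monkey (n = 1) received a single dose of either 1 mg/kg iv or 2 mg/kg orally. Plasma concentration-time data gave Cmax, tmax, AUC, clearance and Vss. Half-life was calculated over 1-8 h post administration.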

[5] = Compound was evaluated for maximum concentration after treatment with oral dose of 2 mgkg to female cynomolgus monkey; assay type: ADME, organism-based; parameters: dose 2 mgkg, route oral; details: cercopithecidae, in vivo, 2 mg/kg; summary of the method: as §2
[6] = tested on: Rattus norvegicus; test: ET-1 induced increase in mean arterial pressure following 0.3 mg/kg oral administration of compound; assay type: functional, Artery
[7] = tested on: Rattus norvegicus; test: Compound was evaluated for AUC after treatment with oral dose of 2 mgkg to female wistar rats; assay type: ADME, organism-based; parameters: dose 2 mgkg, route oral; details: in vivo, 2 mg/kg
Summary of the method: (§3)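 Male and female Wistar rats, n = 3 per group, received a single dose of either 1 mg/kg iv or 2 mg/kg orally. Plasma levels were followed after dosing. Half-life was taken over the interval 1-8 h post administration. Oral bioavailability was derived against the iv data.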

[8] = Compound was evaluated for clearance after treatment with iv dose of 1 mgkg to female wistar rats; assay type: ADME, organism-based; parameters: dose 1 mgkg, route intravenous; details: rat, in vivo, 1 mg/kg; summary of the method: as §3
[9] = tested on: Rattus norvegicus; test: Effect of compound on motor activity of spontaneously hypertensive rats after single oral administration of 0.3 mg/Kg dose; assay type: functional; summary of the method: as §1
[10] = Compound was evaluated for volume of distribution (steady state) after treatment with iv dose of 1 mgkg to male wistar rats; assay type: ADME, organism-based; parameters: dose 1 mgkg, route intravenous; details: rat, in vivo, 1 mg/kg, read-out: Vss; summary of the method: as §3
[11] = tested on: Rattus norvegicus; test: Effect of compound on heart rate activity of spontaneously hypertensive rats after single oral administration of 0.3 mg/Kg dose; assay type: functional; summary of the method: as §1
[12] = Compound was evaluated for half life after treatment with iv dose of 1 mgkg to female wistar rats; assay type: ADME, organism-based; parameters: dose 1 mgkg, route intravenous; details: rat, in vivo, 1 mg/kg; summary of the method: as §3
[13] = tested on: Rattus norvegicus; test: Effect of compound on heart rate activity of spontaneously hypertensive rats after single oral administration of 30 mg/Kg dose; assay type: functional; summary of the method: as §1
[14] = Compound was evaluated for volume of distribution (steady state) after treatment with iv dose of 1 mgkg to female cynomolgus monkey; assay type: ADME, organism-based; parameters: dose 1 mgkg, route intravenous; details: cercopithecidae, in vivo, 1 mg/kg, read-out: Vss; summary of the method: as §2
[15] = tested on: Rattus norvegicus; test: ET-1 induced increase in mean arterial pressure following 1 mg/kg oral administration of compound; assay type: functional, Artery
[16] = tested on: Rattus norvegicus; test: Effect of compound on motor activity of spontaneously hypertensive rats after single oral administration of 0.03 mg/Kg dose; assay type: functional; summary of the method: as §1
[17] = tested on: Rattus norvegicus; test: ET-1 induced increase in mean arterial pressure following 0.1 mg/kg oral administration of compound; assay type: functional, Artery
[18] = Compound was evaluated for clearance after treatment with iv dose of 1 mgkg to male wistar rats; assay type: ADME, organism-based; parameters: dose 1 mgkg, route intravenous; details: rat, in vivo, 1 mg/kg; summary of the method: as §3
[19] = tested on: Rattus norvegicus; test: Compound was evaluated for AUC after treatment with iv dose of 1 mgkg to female wistar rats; assay type: ADME, organism-based; parameters: dose 1 mgkg, route intravenous; details: in vivo, 1 mg/kg; summary of the method: as §3
[20] = tested on: Rattus norvegicus; test: Effect of compound on motor activity of spontaneously hypertensive rats after single oral administration of 10 mg/Kg dose; assay type: functional; summary of the method: as §1
[21] = Compound was evaluated for volume of distribution (steady state) after treatment with iv dose of 1 mgkg to female wistar rats; assay type: ADME, organism-based; parameters: dose 1 mgkg, route intravenous; details: rat, in vivo, 1 mg/kg, read-out: Vss; summary of the method: as §3
[22] = Compound was evaluated for maximum time to reach Cmax after treatment with oral dose of 2 mgkg to female wistar rats; assay type: ADME, organism-based; parameters: dose 2 mgkg, route oral; details: rat, in vivo, 2 mg/kg; summary of the method: as §3
[23] = Compound was evaluated for AUC after treatment with oral dose of 2 mgkg to female cynomolgus monkey; assay type: ADME; details: cercopithecidae, in vivo; summary of the method: as §2
[24] = tested on: Rattus norvegicus; test: Effect of compound on heart rate activity of spontaneously hypertensive rats after single oral administration of 0.1 mg/Kg dose; assay type: functional; summary of the method: as §1
[25] = Compound was evaluated for maximum time to reach Cmax after treatment with oral dose of 2 mgkg to male wistar rats; assay type: ADME, organism-based; parameters: dose 2 mgkg, route oral; details: rat, in vivo, 2 mg/kg; summary of the method: as §3
[26] = tested on: Rattus norvegicus; test: Effect of compound on motor activity of spontaneously hypertensive rats after single oral administration of 0.1 mg/Kg dose; assay type: functional; summary of the method: as §1
[27] = organism: Oryctolagus cuniculus; test: Compound was evaluated for the functional assay performed by obtaining sarafotoxin 6c concentration-response curves [pA2(ETB)] in isolated rabbit jugularis vein
[28] = organism: Rattus norvegicus; test: Compound was evaluated for the functional assay performed by obtaining ET-1 concentration-response curves [pA2(ETA)] in isolated rat aortic rings; details: Aorta, read-out: pA2 (converted)
Summary of the method: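 Functional ETA assay: ET-1 concentration-response curves in isolated rat aortic rings with the endothelium removed. Antagonism is expressed as pA2.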

[29] = tested on: Rattus norvegicus; test: Compound was evaluated for AUC after treatment with oral dose of 2 mgkg to male wistar rats; assay type: ADME, organism-based; parameters: dose 2 mgkg, route oral; details: in vivo, 2 mg/kg; summary of the method: as §3
[30] = tested on: Rattus norvegicus; test: Effect of compound on heart rate activity of spontaneously hypertensive rats after single oral administration of 1 mg/Kg dose; assay type: functional; summary of the method: as §1
[31] = tested on: Rattus norvegicus; test: Effect of compound on heart rate activity of spontaneously hypertensive rats after single oral administration of 3 mg/Kg dose; assay type: functional; summary of the method: as §1
[32] = Compound was evaluated for maximum time to reach Cmax after treatment with oral dose of 2 mgkg to female cynomolgus monkey; assay type: ADME, organism-based; parameters: dose 2 mgkg, route oral; details: cercopithecidae, in vivo, 2 mg/kg; summary of the method: as §2
[33] = Compound was evaluated for maximum concentration after treatment with oral dose of 2 mgkg to female wistar rats; assay type: ADME, organism-based; parameters: dose 2 mgkg, route oral; details: rat, in vivo, 2 mg/kg; summary of the method: as §3
[34] = Compound was evaluated for half life after treatment with iv dose of 1 mgkg to male wistar rats; assay type: ADME, organism-based; parameters: dose 1 mgkg, route intravenous; details: rat, in vivo, 1 mg/kg; summary of the method: as §3
[35] = Compound was evaluated for maximum concentration after treatment with oral dose of 2 mgkg to male wistar rats; assay type: ADME, organism-based; parameters: dose 2 mgkg, route oral; details: rat, in vivo, 2 mg/kg; summary of the method: as §3
[36] = Compound was evaluated for half-life after treatment with iv dose of 1 mgkg to female cynomolgus monkey; assay type: ADME, organism-based; parameters: dose 1 mgkg, route intravenous; details: cercopithecidae, in vivo, 1 mg/kg; summary of the method: as §2
[37] = tested on: Rattus norvegicus; test: Effect of compound on heart rate activity of spontaneously hypertensive rats after single oral administration of 0.03 mg/Kg dose; assay type: functional; summary of the method: as §1
[38] = tested on: Rattus norvegicus; test: Effect of compound on heart rate activity of spontaneously hypertensive rats after single oral administration of 10 mg/Kg dose; assay type: functional; summary of the method: as §1
[39] = tested on: Rattus norvegicus; test: Effect of compound on motor activity of spontaneously hypertensive rats after single oral administration of 30 mg/Kg dose; assay type: functional; summary of the method: as §1
[40] = tested on: Rattus norvegicus; test: Effect of compound on motor activity of spontaneously hypertensive rats after single oral administration of 1 mg/Kg dose; assay type: functional; summary of the method: as §1
[41] = Compound was evaluated for clearance after treatment with iv dose of 1 mgkg to female cynomolgus monkey; assay type: ADME, organism-based; parameters: dose 1 mgkg, route intravenous; details: cercopithecidae, in vivo, 1 mg/kg; summary of the method: as §2
[42] = tested on: Rattus norvegicus; test: Compound was evaluated for AUC after treatment with iv dose of 1 mgkg to male wistar rats; assay type: ADME, organism-based; parameters: dose 1 mgkg, route intravenous; details: in vivo, 1 mg/kg; summary of the method: as §3
[43] = tested on: Rattus norvegicus; test: ET-1 induced increase in mean arterial pressure following 3 mg/kg oral administration of compound; assay type: functional, Artery

IC50 [1]: 260 nM
IC50 [2]: 1.4 nM
SMILES: COc1ccc(C(=O)/C(Cc2cc(OC)c(OC)c(OC)c2)=C(\C(=O)O)c2ccc3nsnc3c2)cc1C

AUC [4]: 3300 ng·h/mL
IC50 [1]: 160 nM
Cmax [5]: 3830 ng/mL
AUC [7]: 21300 ng·h/mL
clearance [8]: 1.67 mL/min/kg
Vd [10]: 0.5 L/kg
half-life [12]: 102 min
Vd [14]: 0.1 L/kg
clearance [18]: 6.67 mL/min/kg
AUC [19]: 15400 ng·h/mL
Vd [21]: 0.2 L/kg
Tmax [22]: 30 min
AUC [23]: 4260 ng·h/mL
Tmax [25]: 30 min
IC50 [2]: 0.032 nM
AUC [29]: 1630 ng·h/mL
Tmax [32]: 30 min
Cmax [33]: 3160 ng/mL
half-life [34]: 96 min
Cmax [35]: 1010 ng/mL
half-life [36]: 60 min
clearance [41]: 5 mL/min/kg
AUC [42]: 2500 ng·h/mL
SMILES: COc1ccc(C(=O)/C(Cc2cc(OC)c(OC)c(OC)c2)=C(\C(=O)[O-])c2ccc3nsnc3c2)cc1F.[Na+]
AUC0-12h ΔMA [3]: -102 units·h
Mean arterial blood pressure [6]: 24 mmHg
AUC0-12h ΔMA [9]: -93 units·h
AUC0-12h ΔHR [11]: -413 min-1·h
AUC0-12h ΔHR [13]: -260 min-1·h
Mean arterial blood pressure [15]: 11 mmHg
AUC0-12h ΔMA [16]: -97 units·h
Mean arterial blood pressure [17]: 32 mmHg
AUC0-12h ΔMA [20]: -131 units·h
AUC0-12h ΔHR [24]: -341 min-1·h
AUC0-12h ΔMA [26]: -72 units·h
Kb [27]: 1000 nM
Kb [28]: 0.316 nM
AUC0-12h ΔHR [30]: -344 min-1·h
AUC0-12h ΔHR [31]: -356 min-1·h
AUC0-12h ΔHR [37]: -384 min-1·h
AUC0-12h ΔHR [38]: -349 min-1·h
AUC0-12h ΔMA [39]: -99 units·h
AUC0-12h ΔMA [40]: -131 units·h
Mean arterial blood pressure [43]: 7 mmHg

IC50 [1]: 400 nM
IC50 [2]: 6.5 nM
SMILES: COc1cc(C/C(C(=O)c2ccc3c(c2)OCO3)=C(/C(=O)O)c2ccc3nsnc3c2)cc(OC)c1OC
